From paper PMC3701436 (Journal of medicinal chemistry, 2012)

Assays:
[1] = biological target: hERG channels (Homo sapiens, UniProt Q12809); experiment: hERG channel block; format: biochemical; settings: at a concentration of 10 μM or below
[2] = biological target: MeV RdRp (Measles virus, UniProt P12576); experiment: Plasmid-based mini-replicon luciferase assay of RdRp activity in BSR-T7/5 cells; format: cell-based; settings: 36 hours post-transfection; averages of three experiments
Method in brief: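 BSR-T7/5 cells were transfected with plasmids encoding MeV L, N and P plus a firefly luciferase minigenome reporter, then incubated with a range of test compound concentrations or vehicle. Luciferase activity in cell lysates was read 36 h post-transfection and expressed relative to vehicle-treated samples. Dose-response inhibition curves were generated from the mean of three experiments ± SD.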

[3] = test system: Caco-2; experiment: Caco-2 bi-directional permeability assay; format: in vitro ADME
[4] = test system: bacterial reverse mutation; experiment: Non-GLP in vitro bacterial reverse mutation; format: cell-based

Sequence of MeV RdRp (P12576 whole entry): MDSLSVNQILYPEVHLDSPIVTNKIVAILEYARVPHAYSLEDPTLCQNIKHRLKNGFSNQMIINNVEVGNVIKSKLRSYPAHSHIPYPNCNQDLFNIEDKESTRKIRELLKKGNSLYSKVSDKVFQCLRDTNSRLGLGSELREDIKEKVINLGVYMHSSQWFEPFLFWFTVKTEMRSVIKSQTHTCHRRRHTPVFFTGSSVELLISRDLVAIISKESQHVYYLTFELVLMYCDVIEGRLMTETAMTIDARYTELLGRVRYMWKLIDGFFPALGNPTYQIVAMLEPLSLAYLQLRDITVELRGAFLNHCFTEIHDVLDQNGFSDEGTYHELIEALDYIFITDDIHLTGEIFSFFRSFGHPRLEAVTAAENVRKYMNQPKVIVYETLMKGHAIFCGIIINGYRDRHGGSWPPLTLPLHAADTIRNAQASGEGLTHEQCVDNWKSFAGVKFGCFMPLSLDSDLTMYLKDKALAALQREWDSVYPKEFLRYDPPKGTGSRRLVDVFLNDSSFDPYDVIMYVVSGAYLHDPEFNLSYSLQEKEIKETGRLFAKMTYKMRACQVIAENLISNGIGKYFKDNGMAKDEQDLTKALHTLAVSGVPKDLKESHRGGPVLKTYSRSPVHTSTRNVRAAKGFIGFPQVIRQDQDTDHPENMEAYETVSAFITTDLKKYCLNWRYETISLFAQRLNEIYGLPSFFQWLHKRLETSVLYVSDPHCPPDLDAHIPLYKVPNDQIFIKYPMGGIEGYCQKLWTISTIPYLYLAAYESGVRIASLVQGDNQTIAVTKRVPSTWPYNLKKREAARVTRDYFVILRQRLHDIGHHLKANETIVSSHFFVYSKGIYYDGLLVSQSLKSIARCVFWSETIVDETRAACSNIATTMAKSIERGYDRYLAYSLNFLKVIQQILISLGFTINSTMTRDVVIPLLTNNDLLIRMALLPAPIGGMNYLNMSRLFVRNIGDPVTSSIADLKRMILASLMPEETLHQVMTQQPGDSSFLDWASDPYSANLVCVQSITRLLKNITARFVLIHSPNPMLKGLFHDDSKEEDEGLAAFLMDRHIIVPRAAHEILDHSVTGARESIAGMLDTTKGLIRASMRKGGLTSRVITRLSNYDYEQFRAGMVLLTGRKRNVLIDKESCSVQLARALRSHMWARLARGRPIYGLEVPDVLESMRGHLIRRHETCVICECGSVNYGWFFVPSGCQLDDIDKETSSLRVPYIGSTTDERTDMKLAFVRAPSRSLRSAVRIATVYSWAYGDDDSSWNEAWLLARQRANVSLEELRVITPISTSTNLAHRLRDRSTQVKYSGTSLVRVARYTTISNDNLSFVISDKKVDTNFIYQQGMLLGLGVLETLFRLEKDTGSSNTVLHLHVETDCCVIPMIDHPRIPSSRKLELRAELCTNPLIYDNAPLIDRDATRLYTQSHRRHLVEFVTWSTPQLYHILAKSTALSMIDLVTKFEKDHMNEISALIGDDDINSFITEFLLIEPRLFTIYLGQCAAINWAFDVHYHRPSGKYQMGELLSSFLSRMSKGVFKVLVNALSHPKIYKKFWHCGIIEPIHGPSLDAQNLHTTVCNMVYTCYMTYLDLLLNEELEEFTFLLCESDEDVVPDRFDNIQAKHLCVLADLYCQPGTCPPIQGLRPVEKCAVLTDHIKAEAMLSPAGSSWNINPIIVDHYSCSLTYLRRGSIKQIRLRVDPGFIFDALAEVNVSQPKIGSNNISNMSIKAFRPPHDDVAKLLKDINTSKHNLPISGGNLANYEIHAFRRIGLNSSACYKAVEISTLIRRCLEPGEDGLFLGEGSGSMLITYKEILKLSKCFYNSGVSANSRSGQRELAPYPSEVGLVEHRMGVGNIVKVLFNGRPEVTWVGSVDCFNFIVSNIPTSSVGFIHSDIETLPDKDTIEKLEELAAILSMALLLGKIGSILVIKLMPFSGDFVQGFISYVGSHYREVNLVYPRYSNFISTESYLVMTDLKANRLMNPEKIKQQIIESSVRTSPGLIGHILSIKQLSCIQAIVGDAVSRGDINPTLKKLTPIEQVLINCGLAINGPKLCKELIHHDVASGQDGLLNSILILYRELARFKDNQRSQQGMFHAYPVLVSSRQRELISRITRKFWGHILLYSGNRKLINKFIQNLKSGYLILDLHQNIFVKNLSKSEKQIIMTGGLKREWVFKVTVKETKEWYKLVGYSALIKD
Sequence of MeV RdRp (P03422 whole entry, further chain): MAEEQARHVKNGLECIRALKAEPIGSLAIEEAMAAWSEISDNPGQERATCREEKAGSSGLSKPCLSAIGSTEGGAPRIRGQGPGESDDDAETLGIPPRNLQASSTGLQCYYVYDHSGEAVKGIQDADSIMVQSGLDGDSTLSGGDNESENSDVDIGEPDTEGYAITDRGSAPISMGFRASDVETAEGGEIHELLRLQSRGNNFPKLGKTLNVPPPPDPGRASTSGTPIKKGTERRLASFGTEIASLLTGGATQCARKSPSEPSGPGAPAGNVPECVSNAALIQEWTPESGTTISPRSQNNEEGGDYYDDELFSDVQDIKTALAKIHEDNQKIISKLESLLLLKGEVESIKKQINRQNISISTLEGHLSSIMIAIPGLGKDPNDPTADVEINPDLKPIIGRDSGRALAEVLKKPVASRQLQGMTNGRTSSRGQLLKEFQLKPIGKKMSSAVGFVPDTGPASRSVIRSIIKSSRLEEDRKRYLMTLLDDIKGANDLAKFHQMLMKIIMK
Sequence of hERG channels (Q12809 whole entry): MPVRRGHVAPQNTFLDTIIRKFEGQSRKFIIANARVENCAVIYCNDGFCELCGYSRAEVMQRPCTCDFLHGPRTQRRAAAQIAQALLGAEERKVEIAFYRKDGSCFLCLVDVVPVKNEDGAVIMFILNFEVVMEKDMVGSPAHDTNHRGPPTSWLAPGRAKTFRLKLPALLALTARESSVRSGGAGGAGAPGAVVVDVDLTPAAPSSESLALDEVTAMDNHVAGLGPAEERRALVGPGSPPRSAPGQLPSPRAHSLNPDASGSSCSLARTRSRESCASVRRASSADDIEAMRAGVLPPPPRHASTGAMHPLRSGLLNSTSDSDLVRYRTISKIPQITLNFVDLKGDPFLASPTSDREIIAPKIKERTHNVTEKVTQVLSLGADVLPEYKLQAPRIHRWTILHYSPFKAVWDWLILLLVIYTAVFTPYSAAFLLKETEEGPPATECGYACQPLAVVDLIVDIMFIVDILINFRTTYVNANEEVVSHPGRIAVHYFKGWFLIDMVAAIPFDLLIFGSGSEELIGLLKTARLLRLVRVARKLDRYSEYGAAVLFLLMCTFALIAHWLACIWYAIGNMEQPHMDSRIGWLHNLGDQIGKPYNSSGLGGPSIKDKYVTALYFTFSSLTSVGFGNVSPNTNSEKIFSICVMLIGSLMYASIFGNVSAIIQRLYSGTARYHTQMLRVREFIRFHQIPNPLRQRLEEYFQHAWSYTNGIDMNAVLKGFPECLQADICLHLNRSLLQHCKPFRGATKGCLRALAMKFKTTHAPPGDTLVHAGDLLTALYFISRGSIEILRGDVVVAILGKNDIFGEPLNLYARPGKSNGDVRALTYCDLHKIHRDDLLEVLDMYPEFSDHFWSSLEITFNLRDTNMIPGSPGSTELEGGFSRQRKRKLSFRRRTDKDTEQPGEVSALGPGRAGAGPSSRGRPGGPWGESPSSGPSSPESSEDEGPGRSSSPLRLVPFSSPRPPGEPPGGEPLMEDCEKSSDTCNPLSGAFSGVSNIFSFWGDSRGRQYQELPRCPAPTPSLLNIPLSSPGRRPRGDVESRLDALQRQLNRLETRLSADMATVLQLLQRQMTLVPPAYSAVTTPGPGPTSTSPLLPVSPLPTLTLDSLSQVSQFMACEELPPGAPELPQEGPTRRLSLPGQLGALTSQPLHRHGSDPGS

SMILES | hERG channel block [1] | inhibition of viral RdRp activity (relative luciferase activity) [2] | permeability [3] | mutagenicity (Ames) [4]
Cn1nc(C(F)(F)F)cc1C(=O)Nc1ccc(S(=O)(=O)N2CCCCC2)cc1 [Compound 2] | did not block | dose-dependent inhibition | high permeability | non-mutagenic
Cn1nc(C(F)(F)F)cc1C(=O)Nc1ccc(S(=O)(=O)N2CCCC[C@H]2CCN2CCOCC2)cc1 [Compound 2o, (S)-1-methyl-N-(4-((2-(2-morpholinoethyl)piperidin-1-yl)sulfonyl)phenyl)-3-(trifluoromethyl)-1H-pyrazole-5-carboxamid] |  | dose-dependent inhibition | high permeability | 
